Data set [1] has as its system NCI-H460. The experiment in a line: Antimitotic activity against human NCI-H460 cells assessed as inhibition of cell proliferation incubated for 72 hrs by Alamar blue based fluorescence spectrophotometric analysis. The data set is classed as functional. As to conditions: NCI-H460, 72 h. Put shortly: (§1)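 Cancer cell lines were cultured per supplier instructions and exposed to various inhibitor concentrations for 72 h. Growth was read as Alamar blue conversion by fluorescence. EC50 (50% growth inhibition) was extrapolated from the dose-response curve fit.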
On the technique in general: The colour change of resazurin is a common sign of viable cells or microbes.

Data set [2] has as its system Granta-519. The data set is described as follows: Antimitotic activity against human Granta-519 cells assessed as inhibition of cell proliferation incubated for 72 hrs by Alamar blue based fluorescence spectrophotometric analysis. The data set is classed as functional. The note with it: Granta-519, 72 h. The essentials: as §1
Data set [3] in a line: Cmax in BomTac:NMRI-Foxn1nu mouse at 35 mg/kg, iv by HPLC-MS/MS analysis. The note with it: in vivo. The data set is classed as ADME, organism-based. Put shortly:
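Female nude mice, n = 3, single i.v. dose (vehicle 0.1 N HCl diluted with 0.9% NaCl, 10 mL/kg). BI 6727 measured in EDTA plasma at several times by HPLC-MS/MS with internal standard. Parameters came from noncompartmental analysis. Terminal half-life was taken from the last two time points after i.v. dosing.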

Data set [4] can be described thus: Oral bioavailability in BomTac:NMRI-Foxn1nu mouse at 50 mg/kg by HPLC-MS/MS analysis. The data set is classed as ADME, organism-based. The note with it: in vivo. Put shortly:
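Single oral gavage of BI 6727 suspended in 0.5% hydroxyethyl-cellulose (10 mL/kg) to female nude mice or male Wistar rats. EDTA plasma levels measured over time by HPLC-MS/MS with internal standard. AUC0-24 by trapezoidal rule. Parameters from noncompartmental analysis.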

For data set [5], the system named is HCT-116. The experiment in a line: Antitumor activity against human HCT-116 cells xenografted in BomTac:NMRI-Foxn1nu mouse assessed as T/C at 25 mg/kg, iv administered twice a week upto 6 weeks relative to control. The format is functional. The essentials:
(§2)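 Female nude mice bore s.c. HCT 116 (2×10^6 cells), NCI-H460 (1×10^6 cells) or serially transplanted CXB1 tumor pieces. At ~50–100 mm³, mice were randomized into groups of 10 and dosed i.v. (0.1 N HCl/saline) or by gavage (0.5% hydroxyethyl-cellulose) at 10 mL/kg. Calipers read thrice weekly, volume = length×width²×π/6. T/C from median volumes on the last day.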
On the technique in general: Xenograft models place foreign cells or tissue in a host animal.

Data set [6] in a line: AUC (0 to 24 hrs) in human HCT-116 cells xenografted in BomTac:NMRI-Foxn1nu mouse at 30 mg/kg, iv administered once a week upto 6 weeks by HPLC-MS/MS analysis. The data set is classed as ADME, organism-based. The note with it: in vivo, 1008 h.
Data set [7] relates to HCT-116. The data set is described as follows: Antitumor activity against human HCT-116 cells xenografted in BomTac:NMRI-Foxn1nu mouse assessed as tumor growth delay at 15 mg/kg, iv administered twice a week on consecutive days. The data set is classed as functional, organism-based. As to conditions: time 7.0 day. The essentials: as §2
Data set [8] has as its system HCT-116. The data set is described as follows: Antitumor activity against human HCT-116 cells xenografted in BomTac:NMRI-Foxn1nu mouse assessed as mitotic index in small intestine at 40 mg/kg, iv. The format is functional, organism-based. The essentials:
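Female nude mice bore s.c. HCT 116 tumors (~200 mm³) and received a single i.v. 40 mg/kg dose or vehicle (n=3 per group per time). Tumor, small intestine and large intestine were taken at 6, 24 and 48 h. Frozen sections were stained for pSer10 histone H3 (immunoperoxidase) or by TUNEL. Positive area was calculated as % of tumor cell area; Student's t test.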

SMILES strings stand for the structures. Active and inactive are the calls of the source. The rule behind the calls is not given here.

Consider `CC[C@@H]1C(=O)N(C)c2cnc(Nc3ccc(C(=O)N[C@H]4CC[C@H](N5CCN(CC6CC6)CC5)CC4)cc3OC)nc2N1C(C)C` [VOLASERTIB], for which the EC50 – broadly, the midpoint of the concentration-response curve – amounted to 21 nM in data set [1] and 15 nM in data set [2]. Moreover, the Cmax (commonly the maximum level reached in the sampled fluid or tissue) in data set [3] is 7.1 µM. Further, in data set [4], the bioavailability (in general, the share of a dose that reaches the circulation, judged against a reference dose that is usually intravenous) turned out to be 41%. In data set [5], the T/C – broadly, the ratio of treated to control – turned out to be 0.3%. Moreover, in data set [6], the AUC (in general, concentration integrated over time) was found to be 52 µM·h. For the same molecule, the result in data set [7] was Active. In addition, in data set [8], the result was inactive.
